Source: PubChem (Broad Institute)
E-selectin induc – induces E-selectin expression in human endothelial cells. P16581. HUVEC E-selectin immunofluorescence imaging; normalized: neutral wells 0, TNF-alpha wells 100. activation, % at 7.58 µM. 0.37% of 260,000 active. AID 686992;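 active = mean E-selectin-positive cell signal at least 10% of the positive control, reached in at least 60% of replicates, without over 20% cell loss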
Target sequence (P16581 whole entry, looked up): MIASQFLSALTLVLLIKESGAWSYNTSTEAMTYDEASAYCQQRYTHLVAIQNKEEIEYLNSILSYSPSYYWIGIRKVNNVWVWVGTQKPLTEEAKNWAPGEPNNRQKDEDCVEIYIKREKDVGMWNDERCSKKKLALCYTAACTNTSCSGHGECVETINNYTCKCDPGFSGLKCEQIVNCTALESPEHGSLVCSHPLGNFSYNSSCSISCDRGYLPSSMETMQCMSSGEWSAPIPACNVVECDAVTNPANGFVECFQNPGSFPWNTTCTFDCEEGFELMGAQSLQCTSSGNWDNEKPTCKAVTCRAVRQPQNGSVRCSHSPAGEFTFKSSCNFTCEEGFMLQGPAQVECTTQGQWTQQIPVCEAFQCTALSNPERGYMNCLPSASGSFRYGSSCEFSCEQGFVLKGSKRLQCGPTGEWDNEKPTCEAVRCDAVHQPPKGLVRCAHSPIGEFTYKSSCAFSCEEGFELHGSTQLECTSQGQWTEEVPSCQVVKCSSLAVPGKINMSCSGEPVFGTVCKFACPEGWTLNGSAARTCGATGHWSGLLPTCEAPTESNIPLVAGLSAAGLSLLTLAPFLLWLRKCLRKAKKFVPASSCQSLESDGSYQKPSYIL
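assay system = HUVEC, human umbilical vein endothelial cells | input = 3,000 HUVEC seeded per well | medium = EGM-2 growth medium on 0.1% gelatin-coated wells | dosing = one compound dose added by pin transfer | signal = immunofluorescence imaging | read-out basis = % PE-positive cells | control set = TNF-alpha, DMSO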
DENV2 CPE – inhibitors of DENV2 cytopathic effect | DENV2-infected cells, cytopathic effect rescue, plate reader | CPE inhibition, % at 9.99 µM | 1.7% of 350,000 active | AID 651640; in the data active = CPE inhibition above about 20%, passing the limit was not always enough; tested in BHK-21 cells;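 note: 0% = median of neutral control wells and 100% = median of positive control wells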
C2C12 statin – suppression of simvastatin myotoxicity. C2C12 myotubes + simvastatin, ATP luminescence, 48 h; scaled: DMSO 0, geranylgeraniol control 100. rescue of ATP level, % at 7.49 µM. 0.78% of 330,000 active;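 active = mean ATP rescue above about 67%, or every replicate alone reaching that limit, limit read from the data, passing the limit was not always enough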;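 note: myotubes were challenged with 10 µM simvastatin during compound exposure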
Active calls of the source: *. An excerpt weighted towards active compounds, which were near 2.2% of everything screened.

For C[C@@H]1CN([C@@H](C)CO)C(=O)c2cccc(NC(=O)C3CCOCC3)c2O[C@H]1CN(C)S(=O)(=O)c1cccs1 the results were E-selectin induc -0.2, DENV2 CPE 0.2 and C2C12 statin -14.6.
COc1cccc(C(=O)Nc2ccc3c(c2)OC[C@H](C)N(C(=O)C2CCCC2)C[C@@H](C)[C@H](OC)CN(C)C3=O)c1 was read as E-selectin induc -0.2, DENV2 CPE -2.9 and C2C12 statin -4.0.
Cc1ccc(N2C(=O)c3ccccc3C2(O)c2ccccc2)cc1 (configuration not stated) was read as DENV2 CPE -8.8 and C2C12 statin 5.9.
COC(=O)Nc1ccc(S(=O)(=O)N2CCCc3ccccc32)cc1 was read as C2C12 statin -41.9.
C[C@@H]1CN([C@@H](C)CO)C(=O)Cc2cc(NC(=O)Cn3cnnn3)ccc2O[C@H]1CN(C)C(=O)Nc1ccc(C(F)(F)F)cc1 was read as E-selectin induc 414.9*, DENV2 CPE 1.1 and C2C12 statin 18.1.
For C[C@@H]1CN([C@H](C)CO)C(=O)CCCn2nncc2CO[C@@H]1CN(C)Cc1ccc(O)cc1 the results were E-selectin induc -0.1, DENV2 CPE 2.1 and C2C12 statin -4.6.
Screening COc1ccc(C(CNS(=O)(=O)c2ccc(NC(C)=O)c(OC)c2)N2CCCC2)cc1 (configuration not stated) returned E-selectin induc 0.2, DENV2 CPE 35.8* and C2C12 statin 1.5.
Screening C[C@H]1CN([C@@H](C)CO)C(=O)c2cc(NC(=O)Nc3cccc4ccccc34)ccc2O[C@@H]1CN(C)C(=O)Nc1ccc2c(c1)OCO2 returned E-selectin induc 8.7, DENV2 CPE 22.6* and C2C12 statin 22.2.
For O=C(Cc1ccccc1)N1CC2(C1)[C@@H](c1ccccc1)[C@H](CO)N2S(=O)(=O)Cc1ccccc1 the results were E-selectin induc -0.5 and DENV2 CPE 42.8*.
Screening COc1cccc(S(=O)(=O)N(C)C[C@H]2Oc3cc(C4=CCCC4)ccc3S(=O)(=O)N([C@H](C)CO)C[C@H]2C)c1 returned E-selectin induc 3.4, DENV2 CPE -4.8 and C2C12 statin -88.8.
`C[C@H](CO)N1C[C@H](C)[C@H](CN(C)C(=O)Nc2ccc3c(c2)OCO3)Oc2ccc(NC(=O)Nc3cccc4ccccc34)cc2C1=O` gave E-selectin induc 0.5, DENV2 CPE 12.8 and C2C12 statin 42.9.
Screening CC=Cc1ccc2n(c1=O)C[C@H]1[C@H](CO)[C@@H](C(=O)NCc3ccccn3)N(CC3CC3)[C@@H]21 (mixture of isomers) returned E-selectin induc -0.2, DENV2 CPE -10.3 and C2C12 statin -6.6.
For Cc1ccc(-c2cnc3c(c2)C(=O)N([C@H](C)CO)C[C@@H](C)[C@H](CN(C)C(=O)c2cccnc2)O3)cc1 the results were E-selectin induc -0.3, DENV2 CPE 7.1 and C2C12 statin -6.3.
For C[C@@H]1CN([C@H](C)CO)C(=O)c2cc(-c3cccnc3)cnc2O[C@@H]1CN(C)C(=O)Nc1ccc(C(F)(F)F)cc1 the results were E-selectin induc 0.1, DENV2 CPE 3.3 and C2C12 statin -3.6.
Screening O=C(Nc1ccc(SC(F)F)cc1)C1CC(=O)N(Cc2ccccc2)C1 (configuration not stated) returned E-selectin induc 0.9 and DENV2 CPE 21.8*.
`O=C(Cc1ccncc1)NCC[C@@H]1CC[C@H](NC(=O)Nc2cccc(F)c2)[C@@H](CO)O1` gave E-selectin induc -0.3, DENV2 CPE 2.7 and C2C12 statin 0.8.
`O=C(NCCCN1CCOCC1)C1CCC(=O)N1CCc1ccccc1` (configuration not stated) gave E-selectin induc 0.0, DENV2 CPE 28.6* and C2C12 statin 0.2.
COc1ccc(OCC(=O)N2CCc3ccccc3C2)cc1 was read as DENV2 CPE 4.1 and C2C12 statin -5.0.
`C[C@H](CO)N1C[C@H](C)[C@@H](CN(C)C(=O)Cc2ccccn2)Oc2ncc(C#CC3CC3)cc2C1=O` gave E-selectin induc 0.0, DENV2 CPE -1.1 and C2C12 statin 4.9.
`CC(C)NC(=O)N(C)C[C@@H]1Oc2ncc(-c3ccccc3F)cc2C(=O)N([C@@H](C)CO)C[C@H]1C` gave E-selectin induc 0.2, DENV2 CPE 22.7* and C2C12 statin 20.1.
COc1ccc(Cl)cc1NC(=O)CN(C)C(=O)C1COc2ccccc2O1 (configuration not stated) was read as E-selectin induc 0.5, DENV2 CPE 73.5* and C2C12 statin -0.2.
C[C@@H]1CCCCO[C@@H](CN(C)C(=O)CCC(F)(F)F)[C@H](C)CN([C@@H](C)CO)C(=O)c2cc(NC(=O)c3ccncc3)ccc2O1 was read as E-selectin induc 0.2 and DENV2 CPE 9.2.
C[C@@H]1CN([C@@H](C)CO)C(=O)c2cc(NC(=O)CCCN(C)C)ccc2O[C@@H]1CN(C)S(C)(=O)=O was read as E-selectin induc -3.4, DENV2 CPE 4.0 and C2C12 statin 2.6.
`COc1cccc(CN2CC3(CCN(S(C)(=O)=O)CC3)c3c(n(C)c4cc(OC)ccc34)[C@H]2CO)c1` gave E-selectin induc 0.3 and DENV2 CPE -0.6.
